From ChEMBL document CHEMBL1770092, “Novel N-chloroheterocyclic antimicrobials” (Bioorg Med Chem Lett, 2011)
In brackets after ≈: the same amount, converted by molar mass.

Assays:
Staphylococcus aureus = experiment: Antibacterial activity against Staphylococcus aureus ATCC 29213 after 1 hr by modified CLSI M26-A method; type: functional; details: ATCC 29213, 1 h
Procedure, shortened: (§1)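 Minimum bactericidal or fungicidal concentration (µg/mL) by modified CLSI M26-A: isotonic buffered saline at pH 4 replaces Mueller–Hinton broth because chlorine reacts with broth components, and exposure is shortened from 24 h at 35 °C to 1 h at room temperature.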

Candida albicans = experiment: Antifungal activity against Candida albicans ATCC 10231 after 1 hr by modified CLSI M26-A method; type: functional; details: ATCC 10231, 1 h; procedure, shortened: as §1
Escherichia coli = experiment: Antibacterial activity against Escherichia coli ATCC 25922 after 1 hr by modified CLSI M26-A method; type: functional; details: ATCC 25922, 1 h; procedure, shortened: as §1
[1] = Stability of the compound assessed as half life in aqueous buffer at 40 degC

For CC1(C)C(=O)N(CCCS(=O)(=O)[O-])C(=O)N1Cl.[Na+], the MBC (Staphylococcus aureus) was 32 µg/mL, the MFC (Candida albicans) was greater than 256 µg/mL and the MBC (Escherichia coli) was 16 µg/mL. For the same compound, the half-life [1] was greater than 14 days.

For CC(=O)[O-].CC1(C)CN(CC[N+](C)(C)C)C(=O)N1Cl, the MBC (Staphylococcus aureus) was 128 µg/mL, the MBC (Escherichia coli) was 512 µg/mL and the half-life [1] was 126 days.

In the case of CC1(C)CN(CCO)C(=O)C(C)(C)N1Cl, the MBC (Staphylococcus aureus) is reported as 2 µg/mL (≈ 8.52 µM), the MFC (Candida albicans) is reported as 8 µg/mL (≈ 34.1 µM) and the MBC (Escherichia coli) is reported as 1 µg/mL (≈ 4.26 µM).

With CC1(C)C(=O)N(CCCS(=O)(=O)[O-])C(C)(C)N1Cl.[Na+] the MBC (Staphylococcus aureus) was 16 µg/mL, the MFC (Candida albicans) was 16 µg/mL and the MBC (Escherichia coli) was 4 µg/mL. For the same compound, the half-life [1] was greater than 249 days.

Compound CC1(C)C(=O)N(CCS(=O)(=O)[O-])C(=O)C(C)(C)N1Cl.[Na+] has an MBC (Staphylococcus aureus) of 128 µg/mL, an MFC (Candida albicans) greater than 256 µg/mL and an MBC (Escherichia coli) of 128 µg/mL. For the same compound, the half-life [1] was 90 days.

CC1(C)CC(=O)CC(C)(C)N1Cl gave an MBC (Staphylococcus aureus) of 2 µg/mL (≈ 10.5 µM), an MFC (Candida albicans) of 32 µg/mL (≈ 169 µM) and an MBC (Escherichia coli) of 1 µg/mL (≈ 5.27 µM). The half-life [1] was less than 1 days.

CN1C(=O)N(Cl)C(C)(C[N+](C)(C)C)C1=O.[Cl-] (stereo not drawn) showed an MBC (Staphylococcus aureus) of 64 µg/mL, an MFC (Candida albicans) greater than 256 µg/mL and an MBC (Escherichia coli) of 16 µg/mL. The half-life [1] was 5 days.

For CC1(C)C(=O)N(CC[n+]2ccccc2)C(=O)N1Cl.[Cl-], the half-life [1] was 4 days.

With CC1(C)CC(O)CC(C)(C)N1Cl the MBC (Staphylococcus aureus) was 4 µg/mL (≈ 20.9 µM), the MFC (Candida albicans) was 32 µg/mL (≈ 167 µM) and the MBC (Escherichia coli) was 1 µg/mL (≈ 5.22 µM). It also gave a half-life [1] of 32 days.

Work on CN1CC(C)(CO)N(Cl)C1=O (stereo not drawn) yielded an MBC (Staphylococcus aureus) of 16 µg/mL (≈ 89.6 µM), an MFC (Candida albicans) of 8 µg/mL (≈ 44.8 µM) and an MBC (Escherichia coli) of 16 µg/mL (≈ 89.6 µM). It also gave a half-life [1] greater than 58 days.

CC1(C)CN(CCS(=O)(=O)[O-])C(=O)N1Cl.[Na+] showed an MBC (Staphylococcus aureus) of 64 µg/mL, an MFC (Candida albicans) greater than 256 µg/mL and an MBC (Escherichia coli) of 32 µg/mL. It also gave a half-life [1] greater than 92 days.

With CC1(C)CS(=O)(=O)CC(C)(C)N1Cl the MBC (Staphylococcus aureus) was 1 µg/mL (≈ 4.43 µM), the MFC (Candida albicans) was 128 µg/mL (≈ 567 µM) and the MBC (Escherichia coli) was 2 µg/mL (≈ 8.86 µM). For the same compound, the half-life [1] was greater than 113 days.

For CC1(C)C(=O)N(CCCCC[N+](C)(C)C)C(C)(C)N1Cl.[Cl-], the MBC (Staphylococcus aureus) was 2 µg/mL, the MFC (Candida albicans) was 16 µg/mL and the MBC (Escherichia coli) was 2 µg/mL. The half-life [1] was greater than 160 days.

With CC1(C)CN(CCS(=O)(=O)CCCS(=O)(=O)[O-])C(=O)N1Cl.[Cs+] the MBC (Staphylococcus aureus) was 32 µg/mL, the MBC (Escherichia coli) was 64 µg/mL and the half-life [1] was greater than 112 days.

In the case of CC1(C)C(=O)N(CCS(=O)(=O)[O-])C(=O)N1Cl.[Na+], the MBC (Staphylococcus aureus) is reported as 128 µg/mL, the MFC (Candida albicans) is reported as 128 µg/mL and the MBC (Escherichia coli) is reported as 128 µg/mL. It also gave a half-life [1] of 65 days.

For CC1(C)C(=O)N(CCCCS(=O)(=O)[O-])C(C)(C)N1Cl.[Na+], the MBC (Staphylococcus aureus) was 8 µg/mL, the MFC (Candida albicans) was 32 µg/mL and the MBC (Escherichia coli) was 16 µg/mL. It also gave a half-life [1] greater than 84 days.

With CC1(C)C(=O)N(CCCCC[N+](C)(C)C)C(=O)N1Cl.[Cl-] the MBC (Staphylococcus aureus) was 128 µg/mL, the MFC (Candida albicans) was greater than 1020 µg/mL and the MBC (Escherichia coli) was 128 µg/mL. For the same compound, the half-life [1] was 22 days.

Compound CC1(C)C(=O)N(CCCCO)C(C)(C)N1Cl has an MBC (Staphylococcus aureus) of 2 µg/mL (≈ 8.04 µM), an MFC (Candida albicans) of 256 µg/mL (≈ 1030 µM) and an MBC (Escherichia coli) of 2 µg/mL (≈ 8.04 µM). For the same compound, the half-life [1] was greater than 92 days.

In the case of CC1(C)CC(CCO)OC(=O)N1Cl (stereo not drawn), the half-life [1] is reported as greater than 14 days.

CC1(C)C(=O)N(CCC[N+](C)(C)C)C(=O)N1Cl.[Cl-] showed an MBC (Staphylococcus aureus) greater than 128 µg/mL, an MFC (Candida albicans) greater than 1020 µg/mL and an MBC (Escherichia coli) of 128 µg/mL. It also gave a half-life [1] of 4 days.

Compound CC1(C)C(=O)N(CCC[N+](C)(C)C)C(C)(C)N1Cl.[Cl-] has an MBC (Staphylococcus aureus) of 2 µg/mL, an MFC (Candida albicans) of 32 µg/mL and an MBC (Escherichia coli) of 4 µg/mL. The half-life [1] was 111 days.

CC1(C)CC([N+](C)(C)C)CC(C)(C)N1Cl.[Cl-] showed an MBC (Staphylococcus aureus) of 8 µg/mL, an MFC (Candida albicans) of 256 µg/mL and an MBC (Escherichia coli) of 16 µg/mL. The half-life [1] was 28 days.

CC1(C)C(=O)N(CCO)CC(=O)N1Cl gave a half-life [1] of less than 1 days.

In the case of CC1(C)C(=O)N(CCS(=O)(=O)CCCS(=O)(=O)[O-])C(=O)N1Cl.[Cs+], the MBC (Staphylococcus aureus) is reported as greater than 256 µg/mL, the MFC (Candida albicans) is reported as greater than 256 µg/mL and the MBC (Escherichia coli) is reported as 256 µg/mL. It also gave a half-life [1] greater than 7 days.

Work on CC1(C)C(=O)N(CCS(=O)(=O)[O-])CC(=O)N1Cl.[Na+] yielded an MBC (Staphylococcus aureus) of 128 µg/mL, an MFC (Candida albicans) greater than 256 µg/mL and an MBC (Escherichia coli) of 128 µg/mL. The half-life [1] was 90 days.
